Measured values pooled from the literature.
Compare with care: the assays were run in different laboratories.
Target: Tau-tubulin kinase 2 (TTBK2, Homo sapiens, UniProt Q6IQ55)
Effect on: enzyme activity
Mode: inhibitor

CC(C)(C)c1nc2c(s1)c1nc(N)ncc1c1ccc(NS(=O)(=O)c3c(F)cccc3F)c(F)c12  remaining activity (radiometric; 1 µM): 104%
COc1cc(Cl)c(C(=O)N[C@@H](CN[C@H]2CC[C@@H](N)CC2)Cc2ccc(C#N)cc2)cc1-c1ccc(CN[C@H](C)c2ccc(C)cc2)o1  remaining activity (1 µM): 96%
O=C(Nc1cnn(-c2csc(C(=O)NC3COC3)c2)c1)Nc1ccccc1Cl  remaining activity (5 µM): 107%
CC(C)(O)[C@H]1CC[C@H](Nc2ccc3ncc(-c4cccc(C(F)(F)F)c4)n3n2)CC1  remaining activity (1 µM): 94.4%
CN1CC(Oc2cnc(C#N)cc2-c2ccn3nc(NC(=O)C4CC4)cc3c2)C1  inhibition (1 µM): 13%
COc1cc(Nc2cnc(C#N)c(O[C@H](C)CN(C)C)n2)ncc1-c1cnn(C)c1  remaining activity (radiometric; 1 µM): 100%
FC(F)(F)Oc1cccc(-c2cnc3ccc(-c4ccncc4)nn23)c1  activity vs control (radiometric; 1 µM): 96%
COc1cc(/C=C/C(=O)CC(=O)/C=C/c2ccc(O)c(OC)c2)ccc1O  activity vs control (1 µM): 115%
Cc1ccc(C(=O)NCc2ccsc2)cc1C#Cc1cn(C(C)C)c2ncnc(N)c12  activity vs control (1 µM): 87%
CC(C)(C)c1nc(-c2cccc(NS(=O)(=O)c3c(F)cccc3F)c2F)c(-c2ccnc(N)n2)s1  remaining activity (radiometric; 1 µM): 104%
O=C(Nc1cnn(-c2csc(C(=O)NC3COC3)c2)c1)Nc1c(F)cccc1Cl  remaining activity (5 µM): 104%
